From ChEMBL document CHEMBL1142487, “Design, synthesis, and structure-activity relationship of novel opioid kappa-agonists” (Bioorg Med Chem, 2008)
The source made the active and inactive calls. No cut-off for these calls is given here.

Experiments:
[1] = tested on: Mus musculus; assay: Antinociceptive activity in sc dosed mouse assessed as inhibition of acetic acid-induced writhing administered 15 mins before acetic acid challenge; type: functional
In short: (§1)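 Male mice (5 weeks old) received test compound sc into the rostral back or po, 15 min before ip 0.6% aqueous acetic acid (0.1 mL/10 g). Writhes were counted over 10 min, starting 10 min after the acid. […] The po/sc ED50 ratio was calculated.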

[2] = target: Kappa-type opioid receptor (Mus musculus) (UniProt P33534); assay: Equilibrium constant, ratio of IC50 for kappa opioid receptor in ddy mouse vas deferens in presence of 10 nM nor-BNI to IC50 for kappa opioid receptor in ddy mouse vas deferens
In short: (§2)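 Electrically stimulated ddY mouse vas deferens was held in Krebs-Henseleit at 37 °C under 95% O2/5% CO2. Tissue was preincubated 20 min with antagonist before the test agonist: naloxone 30 nM (μ), NTI 10 nM (δ), or nor-BNI 10 nM (κ). IC50s were compared with and without antagonist. Ke = [antagonist]/(IC50 ratio − 1).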

[3] = tested on: Mus musculus; assay: Ratio of ED50 for acetic acid-induced writhing in po dosed mouse to ED50 for acetic acid-induced writhing in sc dosed mouse; type: functional; in short: as §1
[4] = target: Mu-type opioid receptor (Mus musculus) (UniProt P42866); assay: Equilibrium constant, ratio of IC50 for mu opioid receptor in ddy mouse vas deferens in presence of 30 nM naloxone to IC50 for mu opioid receptor in ddy mouse vas deferens; in short: as §2
[5] = tested on: Mus musculus; assay: Antinociceptive activity in po dosed mouse assessed as inhibition of acetic acid-induced writhing administered 15 mins before acetic acid challenge; type: functional; in short: as §1
[6] = target: Delta-type opioid receptor (Mus musculus) (UniProt P32300); assay: Equilibrium constant, ratio of IC50 for delta opioid receptor in ddy mouse vas deferens in presence of 10 nM Naltrindole to IC50 for delta opioid receptor in ddy mouse vas deferens; in short: as §2
[7] = target: Kappa-type opioid receptor (Mus musculus, UniProt P33534); assay: Agonist activity at kappa opioid receptor in ddy mouse vas deferens assessed as inhibition of electric stimulation-induced contraction; type: functional, tissue-based
[8] = tested on: Mus musculus; assay: Inhibition of acetic acid-induced writhing in sc dosed mouse up to 180 mins administered 15 mins before acetic acid challenge; type: functional, organism-based

CN(C(=O)/C=C/c1ccoc1)[C@@H]1CC[C@@]2(O)[C@H]3Cc4ccc(O)c5c4[C@@]2(CCN3CCc2ccccc2)[C@H]1O5
ED50 [1]: 1.03 mg/kg

O=C(/C=C/c1ccoc1)S[C@@H]1CC[C@@]2(O)[C@H]3Cc4ccc(O)c5c4[C@@]2(CCN3CC2CC2)[C@H]1O5
ED50 [1]: > 10 mg/kg

Cc1cccc(/C=C/C(=O)N(C)[C@@H]2CC[C@@]3(O)[C@H]4Cc5ccc(O)c6c5[C@@]3(CCN4CC3CC3)[C@H]2O6)c1
Ke [2]: 1.95 nM
Ratio ED50 [3]: 9.7
Ke [4]: 1780 nM
ED50 [5]: 0.064 mg/kg
Ke [6]: 64.5 nM
IC50 [7]: 0.32 nM
Activity [8]: Active

CN(C(=O)/C=C/c1ccoc1)[C@@H]1CC[C@H]2[C@H]3Cc4ccc(O)c5c4[C@@]2(CCN3CC2CC2)[C@H]1O5
Ke [2]: 0.07 nM
Ke [4]: 8.04 nM
Ke [6]: 1.31 nM
IC50 [7]: 0.035 nM
ED50 [1]: 0.02 mg/kg

COc1cccc(/C=C/C(=O)N(C)[C@@H]2CC[C@@]3(O)[C@H]4Cc5ccc(O)c6c5[C@@]3(CCN4CC3CC3)[C@H]2O6)c1
Ke [2]: 1.6 nM
Ratio ED50 [3]: 4.4
Ke [4]: 60.9 nM
ED50 [5]: 0.0048 mg/kg
Ke [6]: 96.4 nM
IC50 [7]: 0.75 nM
ED50 [1]: 0.0011 mg/kg
Activity [8]: Active

CN(C(=O)/C=C/c1cccc([N+](=O)[O-])c1)[C@@H]1CC[C@@]2(O)[C@H]3Cc4ccc(O)c5c4[C@@]2(CCN3CC2CC2)[C@H]1O5
Ke [2]: 1.4 nM
Ratio ED50 [3]: 12.9
Ke [4]: 185 nM
ED50 [5]: 0.22 mg/kg
Ke [6]: 89 nM
IC50 [7]: 0.23 nM

CN(C(=O)/C=C/c1ccoc1)[C@@H]1CC[C@@]2(O)[C@H]3Cc4ccc(O)c5c4[C@@]2(CCN3)[C@H]1O5
ED50 [1]: 7.07 mg/kg

CCC/C=C/C(=O)N(C)[C@@H]1CC[C@@]2(O)[C@H]3Cc4ccc(O)c5c4[C@@]2(CCN3CC2CC2)[C@H]1O5
Ke [2]: 0.072 nM
Ratio ED50 [3]: 8.8
Ke [4]: 1800 nM
ED50 [5]: 0.21 mg/kg
IC50 [7]: 0.647 nM

CN(C(=O)CCc1ccccc1)[C@@H]1CC[C@@]2(O)[C@H]3Cc4ccc(O)c5c4[C@@]2(CCN3CC2CC2)[C@H]1O5
Ke [2]: 0.008 nM
Ratio ED50 [3]: 7.3
ED50 [5]: 0.29 mg/kg
Ke [6]: 188 nM
IC50 [7]: 0.019 nM

CCCCCCN[C@@H]1CC[C@@]2(O)[C@H]3Cc4ccc(O)c5c4[C@@]2(CCN3CC2CC2)[C@H]1O5
Ke [2]: 0.3 nM
Ke [4]: 14 nM
IC50 [7]: 2 nM

CN(C(=O)c1ccc2ccccc2c1)[C@@H]1CC[C@@]2(O)[C@H]3Cc4ccc(O)c5c4[C@@]2(CCN3CC2CC2)[C@H]1O5
ED50 [1]: 3.6 mg/kg

CN(C(=O)/C=C/c1ccoc1)[C@H]1CC[C@@]2(O)[C@H]3Cc4ccc(O)c5c4[C@@]2(CCN3CC2CC2)[C@H]1O5
ED50 [5]: 0.13 mg/kg

CN(C(=O)/C=C/c1cccc(C(F)(F)F)c1)[C@@H]1CC[C@@]2(O)[C@H]3Cc4ccc(O)c5c4[C@@]2(CCN3CC2CC2)[C@H]1O5
Ke [2]: 3.2 nM
Ratio ED50 [3]: 7.4
ED50 [5]: 0.034 mg/kg
Ke [6]: 291 nM
IC50 [7]: 0.47 nM

CN(C(=O)/C=C/c1ccccc1)[C@@H]1CC[C@@]2(O)[C@H]3Cc4ccc(O)c5c4[C@@]2(CCN3CC2CC2)[C@H]1O5
Ke [2]: 0.861 nM
Ratio ED50 [3]: 5.5
Ke [4]: 922 nM
ED50 [5]: 0.011 mg/kg
Ke [6]: 263 nM
IC50 [7]: 0.166 nM
ED50 [1]: 0.002 mg/kg
Activity [8]: Active

CN(C(=O)/C=C/C1CCCCC1)[C@@H]1CC[C@@]2(O)[C@H]3Cc4ccc(O)c5c4[C@@]2(CCN3CC2CC2)[C@H]1O5
Ke [2]: 1.08 nM
Ratio ED50 [3]: 17
Ke [4]: 5710 nM
ED50 [5]: 0.071 mg/kg
Ke [6]: 143 nM
IC50 [7]: 0.457 nM
ED50 [1]: 0.004 mg/kg
Activity [8]: Active

O=C(/C=C/c1ccoc1)N[C@@H]1CC[C@@]2(O)[C@H]3Cc4ccc(O)c5c4[C@@]2(CCN3CC2CC2)[C@H]1O5
Ke [2]: 0.44 nM
Ke [6]: 8100 nM
IC50 [7]: 0.869 nM
ED50 [1]: 0.95 mg/kg

CN(C(=O)/C=C/c1cccs1)[C@@H]1CC[C@@]2(O)[C@H]3Cc4ccc(O)c5c4[C@@]2(CCN3CC2CC2)[C@H]1O5
Ke [2]: 0.28 nM
Ratio ED50 [3]: 9.6
ED50 [5]: 0.026 mg/kg
Ke [6]: 89.6 nM
IC50 [7]: 0.1 nM
ED50 [1]: 0.0027 mg/kg
Activity [8]: Active

CN(C(=O)/C=C/c1ccsc1)[C@@H]1CC[C@@]2(O)[C@H]3Cc4ccc(O)c5c4[C@@]2(CCN3CC2CC2)[C@H]1O5
Ke [2]: 1.71 nM
Ratio ED50 [3]: 9.5
ED50 [5]: 0.04 mg/kg
IC50 [7]: 0.1 nM
Activity [8]: Active

CC(=O)Nc1ccc2c3c1O[C@H]1[C@H](N(C)C(=O)/C=C/c4ccoc4)CC[C@@]4(O)[C@@H](C2)N(CC2CC2)CC[C@]314
ED50 [1]: > 10 mg/kg

CN(C(=O)Cc1ccc(Cl)c(Cl)c1)[C@@H]1CC[C@@]2(O)[C@H]3Cc4ccc(O)c5c4[C@@]2(CCN3CC2CC2)[C@H]1O5
Ke [2]: 1.37 nM
Ratio ED50 [3]: 39.1
Ke [4]: 17000 nM
ED50 [5]: 18 mg/kg
Ke [6]: 1110 nM
IC50 [7]: 17 nM

CN(C(=O)/C=C/c1ccco1)[C@@H]1CC[C@@]2(O)[C@H]3Cc4ccc(O)c5c4[C@@]2(CCN3CC2CC2)[C@H]1O5
Ke [2]: 0.2 nM
Ratio ED50 [3]: 9.4
ED50 [5]: 0.015 mg/kg
IC50 [7]: 0.55 nM
Activity [8]: Active

CCCCCCO[C@@H]1CC[C@@]2(O)[C@H]3Cc4ccc(O)c5c4[C@@]2(CCN3CC2CC2)[C@H]1O5
Ke [2]: 0.12 nM
Ke [4]: 4.5 nM
Ke [6]: 1.5 nM
IC50 [7]: 16 nM
ED50 [1]: 1.78 mg/kg

CN1CC[C@]23c4c5ccc(O)c4O[C@H]2[C@H](N(C)C(=O)/C=C/c2ccoc2)CC[C@@]3(O)[C@H]1C5
Ke [2]: 6.3 nM
Ke [4]: 8.1 nM
Ke [6]: 33 nM
IC50 [7]: 55 nM
ED50 [1]: 1.03 mg/kg

CN(C(=O)Cc1ccc(Cl)c(Cl)c1)[C@H]1CC[C@@]2(O)[C@H]3Cc4ccc(O)c5c4[C@@]2(CCN3CC2CC2)[C@H]1O5
Ke [2]: 0.55 nM
Ratio ED50 [3]: 48
Ke [4]: 53 nM
ED50 [5]: 0.83 mg/kg
Ke [6]: 17.1 nM
IC50 [7]: 0.4 nM

CN(C(=O)/C=C/c1ccoc1)[C@@H]1CC[C@@]2(O)[C@H]3Cc4ccc(N)c5c4[C@@]2(CCN3CC2CC2)[C@H]1O5
ED50 [1]: 0.2 mg/kg

CN(C(=O)/C=C/c1ccoc1)[C@@H]1CC[C@@]2(O)[C@H]3Cc4cccc5c4[C@@]2(CCN3CC2CC2)[C@H]1O5
Ke [2]: 0.07 nM
Ke [4]: 12 nM
Ke [6]: 8.4 nM
IC50 [7]: 27.2 nM

CN(C(=O)/C=C/c1cccc(F)c1)[C@@H]1CC[C@@]2(O)[C@H]3Cc4ccc(O)c5c4[C@@]2(CCN3CC2CC2)[C@H]1O5
Ke [2]: 2.37 nM
Ratio ED50 [3]: 3.7
ED50 [5]: 0.007 mg/kg
Ke [6]: 276 nM
IC50 [7]: 1.6 nM
Activity [8]: Active

CN(C(=O)/C=C/c1ccc(C(F)(F)F)cc1)[C@@H]1CC[C@@]2(O)[C@H]3Cc4ccc(O)c5c4[C@@]2(CCN3CC2CC2)[C@H]1O5
Ke [2]: 0.2 nM
Ratio ED50 [3]: 1.1
Ke [4]: 524 nM
ED50 [5]: 0.026 mg/kg
Ke [6]: 78 nM
IC50 [7]: 0.07 nM
Activity [8]: Active
